As a reminder, the IC50 is the concentration that gives 50% inhibition.

IC50 and inhibition data for 13 compounds are collected here from ChEMBL document CHEMBL4325864, “Discovery of new potent protein arginine methyltransferase 5 (PRMT5) inhibitors by assembly of key pharmacophores from known inhibitors” (Bioorg Med Chem Lett, 2018).

Molecules are shown by their SMILES.

The target of one experiment is PRMT5/MEP50 complex (Homo sapiens, UniProt O14744). As to the kind of experiment: Inhibition of recombinant human N-terminal FLAG-tagged PRMT5 (2 to end residues) /human N-terminal His-tagged MEP50 (2 to end residues) expressed in HEK293F cells pretreated for 15 mins followed by substrate and [3H]-SAM addition measured after 60 mins by scintillation proximity assay. It is filed as cell-based. The essentials: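 PRMT5 enzymatic inhibition measured by radiometric scintillation proximity assay; IC50 determined.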

In experiment [1] the target is Protein arginine N-methyltransferase 5 (Homo sapiens, UniProt O14744). The experiment in a line: Inhibition of PRMT5 in human KARPAS422 cells assessed as decrease in symmetric arginine dimethylation of SmD3 after 4 days by Western blot analysis. It is filed as cell-based. The following applies: in the assay text read “after 72 h” for “after 4 days”. The essentials:
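KARPAS-422 and SU-DHL-4 cells treated across a concentration range; symmetric arginine dimethylation of SmD3 detected by Western blot with symmetric dimethyl arginine (SDMA) antibody.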
(In general: In western blotting, separated proteins are transferred to a membrane and probed.)

Chain of PRMT5/MEP50 complex (O14744 whole entry): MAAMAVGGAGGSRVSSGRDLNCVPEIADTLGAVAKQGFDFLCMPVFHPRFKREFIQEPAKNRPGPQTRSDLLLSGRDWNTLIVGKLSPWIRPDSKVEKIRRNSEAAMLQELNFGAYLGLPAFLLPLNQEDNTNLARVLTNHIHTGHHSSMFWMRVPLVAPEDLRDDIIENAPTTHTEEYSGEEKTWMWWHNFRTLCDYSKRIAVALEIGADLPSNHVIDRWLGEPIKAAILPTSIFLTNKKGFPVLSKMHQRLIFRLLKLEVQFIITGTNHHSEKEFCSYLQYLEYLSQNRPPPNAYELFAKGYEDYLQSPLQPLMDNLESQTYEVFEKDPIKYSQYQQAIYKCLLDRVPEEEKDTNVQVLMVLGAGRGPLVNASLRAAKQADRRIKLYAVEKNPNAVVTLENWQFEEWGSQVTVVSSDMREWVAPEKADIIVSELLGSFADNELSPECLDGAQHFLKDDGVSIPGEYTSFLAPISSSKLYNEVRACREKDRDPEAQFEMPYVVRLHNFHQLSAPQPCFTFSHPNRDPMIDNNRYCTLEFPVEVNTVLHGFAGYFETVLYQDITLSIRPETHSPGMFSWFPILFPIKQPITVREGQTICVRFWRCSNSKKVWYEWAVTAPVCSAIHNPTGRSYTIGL
Chain of PRMT5/MEP50 complex (Q9BQA1 whole entry, further chain): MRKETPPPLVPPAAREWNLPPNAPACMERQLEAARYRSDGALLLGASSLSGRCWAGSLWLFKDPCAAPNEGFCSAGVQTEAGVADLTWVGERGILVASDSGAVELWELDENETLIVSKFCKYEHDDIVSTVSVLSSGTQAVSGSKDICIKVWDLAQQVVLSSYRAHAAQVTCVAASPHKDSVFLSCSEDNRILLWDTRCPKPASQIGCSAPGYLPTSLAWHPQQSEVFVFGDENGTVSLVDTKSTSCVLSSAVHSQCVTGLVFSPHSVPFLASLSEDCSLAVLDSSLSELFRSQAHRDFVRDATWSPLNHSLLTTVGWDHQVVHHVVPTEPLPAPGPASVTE
Chain of Protein arginine N-methyltransferase 5 (O14744 whole entry): as the sequence (O14744 whole entry) above

Turning to `COc1ccc(NC(=O)CCN2CCc3ccccc3C2)cc1`, the IC50 at PRMT5/MEP50 complex was above 100 µM.
In the case of `CC(=O)c1cccc(NC(=O)CCN2CCc3ccccc3C2)c1`, the IC50 at PRMT5/MEP50 complex turned out to be 51.9 µM.
For the compound `O=C(CCN1CCc2ccccc2C1)Nc1ccccc1`, the IC50 at PRMT5/MEP50 complex was above 100 µM.
`COC(=O)c1ccccc1NC(=O)CN1CCc2ccccc2C1`: the IC50 on PRMT5/MEP50 complex was 60 µM.
Still for that read-out and setting: the same measure for `Cc1cc([N+](=O)[O-])ccc1NC(=O)CCN1CCc2ccccc2C1`: above 100 µM.
Same read-out and setting: the result for `Cc1ccc(NC(=O)CCN2CCc3ccccc3C2)cc1` reads above 100 µM.
Consider `O=C(CCN1CCc2ccccc2C1)Nc1cccc(OC(F)(F)F)c1`, for which the IC50 on PRMT5/MEP50 complex worked out at 63 µM.
On to `COC(=O)c1ccccc1NC(=O)CCN1CCc2ccccc2C1`, for which the IC50 at PRMT5/MEP50 complex came to 31.6 µM.
Turning to `O=C(CCN1CCc2ccccc2C1)Nc1cccc(Cl)c1`, the IC50 at PRMT5/MEP50 complex was found to be 42.1 µM.
As to `Cc1cccc(NC(=O)CCN2CCc3ccccc3C2)c1`, the IC50 on PRMT5/MEP50 complex was above 100 µM.
Turning to `O=C(NC[C@H](O)CN1CCc2ccccc2C1)c1cc(NC2COC2)ncn1`, the inhibition result in experiment [1] is “Dose-dependent effect”.
For `Cc1ccc(NC(=O)CCN2CCc3ccccc3C2)c([N+](=O)[O-])c1`, the IC50 at PRMT5/MEP50 complex was above 100 µM.
`N#Cc1ccccc1NC(=O)CCN1CCc2ccccc2C1`: at PRMT5/MEP50 complex, the IC50 was determined as 25.6 µM.
